Results from different studies.
Lines come from different studies, so protocols differ.
WDR5: WD repeat-containing protein 5 (WDR5, Homo sapiens, UniProt P61964)
OfChi-h: Chitinase (OfChi-h, Ostrinia furnacalis, UniProt Q4AE59)
HDAC7: Histone deacetylase 7 (HDAC7, Homo sapiens, UniProt Q8WUI4)

SMILES | target | assay | conditions | endpoint | value
C[C@@H]1CN(c2ccc(-c3cc(C(=O)NCCOCCOCCOCCOCCNC(=O)Cn4cc(-c5[nH]cc(C(=O)N[C@@H](CC(N)=O)c6ccc(F)c(Cl)c6)c5-c5ccc(Cl)cc5F)cn4)ccc3F)cc2NC(=O)c2c[nH]c(=O)cc2C(F)(F)F)C[C@H](C)N1C | WDR5 | thermal stability, DSF | 5.5 µM | ΔTm | 13.4 °C
CCCCc1ccc(CNc2nc(N(C)C)nc(N(C)C)c2/N=N/c2ccc(Cl)cc2)cc1 | OfChi-h | enzyme activity, inhibitor, fluorescence | 1 µM | inhibition | 91.9%
O=C(Cn1cc(C=CC(=O)c2ccc(F)cc2)nn1)Nc1nc(-c2ccccc2)cs1 | 72 kDa type IV collagenase (MMP2, Homo sapiens, UniProt P08253) | enzyme activity, inhibitor | 0.5 µM | inhibition | 40.6%
O=C(NO)c1cncc(OS(=O)(=O)Oc2ccc(C(F)(F)F)cc2)c1 | HDAC7 | enzyme activity, inhibitor, fluorescence | 10 µM | inhibition | 49%
CN(C)c1nc(NCc2ccc(OC(F)(F)F)cc2)c(/N=N/c2ccc(Cl)cc2)c(N(C)C)n1 | OfChi-h | enzyme activity, inhibitor, fluorescence | 1 µM | inhibition | 85%
CC(C)OC(=O)CNc1cccc(CN(Cc2ccc(-n3cccn3)cc2)S(=O)(=O)c2cccnc2)n1 | Beta-2 adrenergic receptor (ADRB2, Homo sapiens, UniProt P07550) | ligand displacement, radioligand | 10 µM | inhibition | 2%
COc1cc(-c2cncc3c2CN(C)Cc2cc(N4CCNCC4)ccc2-3)cc(OC)c1OC | Serine/threonine-protein kinase 35 (STK35, Homo sapiens, UniProt Q8TDR2) | enzyme activity, inhibitor | 1 µM | remaining activity | 111%
C=CC(=O)N1CCC(COCC(=O)N2CCN(c3nc(-c4cnc(N)nc4C(F)F)nc(N4CCOC[C@@H]4C)n3)CC2)CC1 | Cyclin-dependent kinase-like 3 (CDKL3, Homo sapiens, UniProt Q8IVW4) | binding, competition with immobilised ligand | 1 µM | remaining binding | 100%
C=CS(=O)(=O)c1ccc(Nc2nc(OCC3CCCCC3)c3nc[nH]c3n2)cc1 | Gasdermin-D (GSDMD, Homo sapiens, UniProt P57764) | binding, BLI |  | koff | 0.0439 s⁻¹
C[C@@H]1CN(c2ccc(-c3cc(C(=O)NCCOCCOCCOCCOCCOCCOCCOCCOCCOCCNC(=O)/C=C/c4[nH]cc(C(=O)N[C@@H](CC(N)=O)c5ccc(F)c(Cl)c5)c4-c4ccc(Cl)cc4F)ccc3F)cc2NC(=O)c2c[nH]c(=O)cc2C(F)(F)F)C[C@H](C)N1C | WDR5 | thermal stability, DSF | 5.5 µM | ΔTm | 8.9 °C
CNc1ncc2c(/C=C/C(=O)N3CCC(OC)CC3)nn(Cc3cccc(C(F)(F)F)c3)c2n1 | Bone morphogenetic protein receptor type-1A (BMPR1A, Homo sapiens, UniProt P36894) | enzyme activity, inhibitor, radiometric | 1 µM | remaining activity | 93%
O=C(/C=C/c1cccc(OS(=O)(=O)Oc2ccc(C(F)(F)F)cc2)c1)NO | HDAC7 | enzyme activity, inhibitor, fluorescence | 10 µM | inhibition | 30%
Cc1cc([C@@H](C)Nc2ccccc2C(=O)O)c2nc(N3CCC(F)(F)CC3)c(C#N)c(=O)n2c1 | Protein kinase C epsilon type (PRKCE, Homo sapiens, UniProt Q02156) | binding, competition with immobilised ligand | 10 µM | remaining binding | 100%
